Measurements published in ChEMBL document CHEMBL1275375, “Properties and synthesis of 2-{2-fluoro (or bromo)-4-[(2-oxocyclopentyl)methyl]phenyl}propanoic acid: nonsteroidal anti-inflammatory drugs with low membrane permeabilizing and gastric lesion-producing activities” (J Med Chem, 2010).
Active and inactive are the calls of the source. No cut-off for these calls is given here.

How the values were obtained:
[1] = target: Prostaglandin G/H synthase 1 (Homo sapiens, UniProt P23219); experiment: Inhibition of COX1 in human whole blood assessed as TXB2 biosynthesis after 24 hrs by EIA; type: tissue-based
Chain of Prostaglandin G/H synthase 1 (P23219 whole entry): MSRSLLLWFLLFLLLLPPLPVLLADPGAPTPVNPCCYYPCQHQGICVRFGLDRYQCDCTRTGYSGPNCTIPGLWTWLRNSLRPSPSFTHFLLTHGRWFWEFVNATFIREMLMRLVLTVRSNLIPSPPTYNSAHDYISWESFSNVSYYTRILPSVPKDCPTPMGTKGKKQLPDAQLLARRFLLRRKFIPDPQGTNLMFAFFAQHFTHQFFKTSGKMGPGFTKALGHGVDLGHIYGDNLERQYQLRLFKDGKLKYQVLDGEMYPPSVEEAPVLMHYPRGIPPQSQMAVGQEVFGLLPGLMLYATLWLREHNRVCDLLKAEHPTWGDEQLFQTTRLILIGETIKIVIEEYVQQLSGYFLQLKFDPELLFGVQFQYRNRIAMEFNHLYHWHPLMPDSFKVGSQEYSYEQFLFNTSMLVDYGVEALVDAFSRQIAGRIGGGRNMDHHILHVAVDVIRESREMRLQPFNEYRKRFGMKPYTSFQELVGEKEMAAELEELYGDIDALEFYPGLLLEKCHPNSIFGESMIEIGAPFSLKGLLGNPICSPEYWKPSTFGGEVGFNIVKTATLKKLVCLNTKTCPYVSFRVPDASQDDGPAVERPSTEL
How it was run: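 IC50 taken from a four-parameter logistic fit of dose-response curves. Ratio is COX-1 IC50 / COX-2 IC50. Mean ± SEM, n = 3.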

[2] = target: T1, Prostaglandin G/H synthase 2 (Homo sapiens, UniProt P35354); experiment: Inhibition of COX2 in human whole blood assessed as PGE2 biosynthesis after 24 hrs by EIA; type: tissue-based
T1 sequence (P35354 whole entry): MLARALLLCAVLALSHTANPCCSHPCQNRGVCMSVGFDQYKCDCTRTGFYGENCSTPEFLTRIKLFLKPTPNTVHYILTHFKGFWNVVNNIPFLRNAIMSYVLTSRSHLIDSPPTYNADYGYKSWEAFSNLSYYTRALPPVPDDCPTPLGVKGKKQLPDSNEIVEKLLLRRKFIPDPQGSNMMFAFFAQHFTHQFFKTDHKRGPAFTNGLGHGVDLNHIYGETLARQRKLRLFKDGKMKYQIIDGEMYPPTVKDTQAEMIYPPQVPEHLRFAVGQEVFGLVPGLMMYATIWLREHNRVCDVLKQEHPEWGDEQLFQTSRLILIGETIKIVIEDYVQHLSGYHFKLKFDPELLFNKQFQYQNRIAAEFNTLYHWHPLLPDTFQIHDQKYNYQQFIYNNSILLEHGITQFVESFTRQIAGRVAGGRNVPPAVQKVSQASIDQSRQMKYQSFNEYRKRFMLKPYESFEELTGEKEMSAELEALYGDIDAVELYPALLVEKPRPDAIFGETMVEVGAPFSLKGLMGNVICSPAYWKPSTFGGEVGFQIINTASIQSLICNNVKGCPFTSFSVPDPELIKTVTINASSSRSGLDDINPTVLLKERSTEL

Homo sapiens = species on record: Homo sapiens; experiment: Selectivity ratio of IC50 for human COX1-derived TXB2 biosynthesis to IC50 for human COX2-derived PGE2 biosynthesis
How it was run: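 Human whole blood assay of COX-1- and COX-2-derived PG biosynthesis. IC50 taken from a four-parameter logistic fit of dose-response curves. Ratio is COX-1 IC50 / COX-2 IC50. Mean ± SEM, n = 3.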

[3] = Membrane permeabilization activity in calcein-loaded liposome assessed as calcein release at […] by fluorescence assay; type: physicochemical; details: artificial membrane
How it was run: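 Calcein-loaded liposomes exposed to compound; release of self-quenched calcein into the medium read as a rise in fluorescence. Triton X-100 (10 μM) defined 100% permeabilization. Mean ± SEM, n = 3.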

Rattus norvegicus [4] = experiment: Antiinflammatory activity against Wistar rat assessed as decrease in gastric level of PGE2 at 43 to 53 mg/kg, po; type: functional, organism-based; details: Stomach
How it was run: (§1)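 Rats dosed orally (low or high dose); stomachs removed 8 h later and gastric PGE₂ level measured by EIA. Mean ± SEM, n = 3, compared with vehicle.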

Rattus norvegicus [5] = experiment: Toxicity in Wistar rat assessed as gastric lesion at 43 to 53 mg/kg, po; type: organism-based, Stomach; design: dose 43-53 mg/kg, route oral; details: in vivo
How it was run: (§2)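 Rats dosed orally (low or high dose); stomachs removed 8 h after dosing and scored for hemorrhagic damage to give a lesion index. Mean ± SEM, n = 3.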

Rattus norvegicus [6] = experiment: Antiinflammatory activity in rat assessed as inhibition of carrageenan-induced paw edema at 11 mg/kg, po administered 1 hr before carrageenan challenge measured after 3 to 6 hrs; type: functional, organism-based; design: dose 11 mg/kg
How it was run: (§3)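 Oral dosing of rats 1 h before intradermal injection of 1% carrageenan into the left hindpaw. Paw edema measured 3 h and 6 h after carrageenan. Mean ± SEM, n = 3-4, compared with vehicle.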

Rattus norvegicus [7] = experiment: Toxicity in Wistar rat assessed as gastric lesion at 40 to 50 mg/kg, po; type: organism-based, Stomach; design: dose 40-50 mg/kg, route oral; details: in vivo; how it was run: as §2
Rattus norvegicus [8] = experiment: Antiinflammatory activity against Wistar rat assessed as decrease in gastric level of PGE2 at 40 to 50 mg/kg, po; type: functional, organism-based; details: Stomach; how it was run: as §1
Rattus norvegicus [9] = experiment: Antiinflammatory activity in rat assessed as inhibition of carrageenan-induced paw edema at 10 mg/kg, po administered 1 hr before carrageenan challenge measured after 3 to 6 hrs; type: functional, organism-based; design: dose 10 mg/kg; how it was run: as §3
Rattus norvegicus [10] = experiment: Toxicity in Wistar rat assessed as gastric lesion at 52 to 65 mg/kg, po; type: organism-based, Stomach; design: dose 52-65 mg/kg, route oral; details: in vivo; how it was run: as §2
Rattus norvegicus [11] = experiment: Antiinflammatory activity against Wistar rat assessed as decrease in gastric level of PGE2 at 52 to 65 mg/kg, po; type: functional, organism-based; details: Stomach; how it was run: as §1
Rattus norvegicus [12] = experiment: Antiinflammatory activity in rat assessed as inhibition of carrageenan-induced paw edema at 13 mg/kg, po administered 1 hr before carrageenan challenge measured after 3 to 6 hrs; type: functional, organism-based; design: dose 13 mg/kg; how it was run: as §3

Row | IC50 [1] [µM] | IC50 [2] [µM] | Ratio IC50 (Homo sapiens) | SMILES | Activity [3] | Activity (Rattus norvegicus [4]) | Activity (Rattus norvegicus [5]) | Activity (Rattus norvegicus [6]) | Activity (Rattus norvegicus [7]) | Activity (Rattus norvegicus [8]) | Activity (Rattus norvegicus [9]) | Activity (Rattus norvegicus [10]) | Activity (Rattus norvegicus [11]) | Activity (Rattus norvegicus [12])
1 | 0.6 | 3.1 | 0.4 | CC(C(=O)O)c1ccc(C[C@H]2CCC[C@@H]2O)cc1F (relative stereo) | – | – | – | – | – | – | – | – | – | –
2 | 30.3 | 65.3 | 0.5 | CC(C(=O)[O-])c1ccc(CC2CCCC2=O)cc1Br.[Na+] (stereo not drawn) [BROMOLOXOPROFEN] | Not Active | – | – | – | – | – | – | Toxic | Active | Active
3 | 7.7 | 48 | 0.2 | CC(C(=O)O)c1ccc(C[C@@H]2CCC[C@@H]2O)cc1F (relative stereo) | – | – | – | – | – | – | – | – | – | –
4 | 2.2 | 8.5 | 0.3 | CC(C(=O)O)c1ccc(C[C@H]2CCC[C@@H]2O)cc1Br (relative stereo) | – | – | – | – | – | – | – | – | – | –
5 | 7.2 | 34 | 0.2 | CC(C(=O)O)c1ccc(C[C@@H]2CCC[C@@H]2O)cc1Br (relative stereo) | – | – | – | – | – | – | – | – | – | –

Row | SMILES | IC50 [1] [µM] | IC50 [2] [µM] | Ratio IC50 (Homo sapiens) | Activity [3] | Activity (Rattus norvegicus [4]) | Activity (Rattus norvegicus [5]) | Activity (Rattus norvegicus [6]) | Activity (Rattus norvegicus [7]) | Activity (Rattus norvegicus [8]) | Activity (Rattus norvegicus [9]) | Activity (Rattus norvegicus [10]) | Activity (Rattus norvegicus [11]) | Activity (Rattus norvegicus [12])
6 | CC(C(=O)[O-])c1ccc(CC2CCCC2=O)cc1F.[Na+] (stereo not drawn) [FLUORO LOXOPROFEN] | 24.2 | 14.3 | 2.5 | Not Active | Active | Toxic | Active | – | – | – | – | – | –
7 | CC(C(=O)[O-])c1ccc(CC2CCCC2=O)cc1.[Na+] (stereo not drawn) [LOXOPROFEN SODIUM] | 23.5 | 10.1 | 2.5 | Active | – | – | – | Toxic | Active | Active | – | – | –
